Screens as filed in PubChem.
This is a sample that favours compounds with a hit; in the whole collection about 29% have one here.
CYP2C9 inh: human CYP2C9 inhibition; inhibition, % at 5 µM; AID 777; P11712; CYP2C9 Supersomes, luciferin-H conversion, luminescence; 96,000 compounds, 20% hits;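 active means blocking of liver enzyme CYP2C9 beyond about 50% at 5 µM, limit read from the data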
Target sequence (P11712 whole entry, looked up): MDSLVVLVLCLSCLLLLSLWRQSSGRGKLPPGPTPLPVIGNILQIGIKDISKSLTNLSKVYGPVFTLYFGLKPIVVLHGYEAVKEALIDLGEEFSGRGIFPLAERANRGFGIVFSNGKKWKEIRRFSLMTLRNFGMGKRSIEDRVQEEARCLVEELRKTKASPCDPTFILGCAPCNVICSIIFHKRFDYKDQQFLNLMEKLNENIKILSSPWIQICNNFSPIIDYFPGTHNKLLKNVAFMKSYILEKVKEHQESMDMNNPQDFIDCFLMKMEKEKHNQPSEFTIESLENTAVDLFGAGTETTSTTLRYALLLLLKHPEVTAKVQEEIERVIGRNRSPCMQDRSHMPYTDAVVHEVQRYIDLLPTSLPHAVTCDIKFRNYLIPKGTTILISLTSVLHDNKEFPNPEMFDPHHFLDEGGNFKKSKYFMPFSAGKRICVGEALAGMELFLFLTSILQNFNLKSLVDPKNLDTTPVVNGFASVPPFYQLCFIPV
CYP2C19 act: increases human CYP2C19 enzyme activity. P33261. recombinant CYP2C19, luciferin-H EGE luminescence; hits give high values; 0 = fully inhibited enzyme, 1 = untreated enzyme. activation factor at 5 µM. 96,000 tested, under 10 active. AID 1025;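 active means activation factor of at least 2 at 5 µM in the primary screen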;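 further: 0 = wells with 2.5 mM tranylcypromine and 1 = vehicle-only wells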
CYP2C9 activ: increases human cytochrome P450 2C9 activity. activation factor at 5 µM. 96,000 compounds, 1.4% hits. recombinant CYP2C9, luciferin-H conversion, luminescence; hits give high values; factor 1 = untreated enzyme, 0 = blocked. AID 1024;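 active means activation factor of 2 or more for CYP2C9 at a 5 µM dose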;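 further: 0 = sulfaphenazole-blocked wells and 1 = vehicle-only wells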
Ecoli tolC: blocks growth of E. coli BW25113 tolC mutant; OD615; growth inhibition, % at 10 µM (by protocol); 65,000 compounds, 2.2% hits; AID 573;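 active means growth inhibition at or above a cutoff equal to the mean over every tested compound plus 3 SD, cut at about 60% in these data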;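 further: growth measured after 20 h incubation at 37 °C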
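Test system: tolC-deleted E. coli BW25113; medium: LB with kanamycin 50 µg/mL; compound: single-point testing at 10 µM; incubation: 20 h compound exposure of bacteria at 37 °C; signal: OD at 615 nm; evaluation: growth inhibition in percent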
Ecoli WT expand: blocks growth of wild type E. coli BW25113; growth inhibition, % at 100 µM; OD600 absorbance; 98,000 compounds, 0.15% hits; AID 710;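 active means growth inhibition above about 50% at one test dose, limit read from the data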;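 further: growth measured after 20 h incubation at 37 °C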
CYP2C19 inhib: inhibitors of human CYP2C19; CYP2C19 Supersomes, luciferin-H EGE luminescence, 30 min; AID 778; inhibition, % at 5 µM; P33261; 96,000 compounds, 21% hits;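 active means CYP2C19 inhibition above a set limit at 5 µM in the primary screen, cut at about 50% in these data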;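 further: plate controls were negative control wells for no effect and 2.5 mM tranylcypromine positive control for full effect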
* hit, by the source's call; nt = no result given.

SMILES	CYP2C9 inh	CYP2C19 act	CYP2C9 activ	Ecoli tolC	Ecoli WT expand	CYP2C19 inhib
Cc1cccc(C)c1OCC(=O)Nc1ncn[nH]1	1.2	0.4	1	-7.9	1.0	62.8*
Cc1ccc(-c2csc(NC(=O)c3cccc([N+](=O)[O-])c3)n2)cc1	-9.7	1.1	1.1	nt	-14.0	-8.3
COc1cc(SC)ccc1C(=O)Nc1ccc2c(c1)CCN2S(C)(=O)=O	-60.4	0.6	1.6	-4.8	-5.0	35.2
COc1ccccc1C(=O)O/N=C1/CCCc2c1ccc(OC)c2[N+](=O)[O-]	50.6*	0.1	0.5	nt	-8.0	85.4*
O=C(O/N=C\c1ccc(N2CCCCC2)c([N+](=O)[O-])c1)c1c(F)cccc1F	-37.3	0.6	1.4	nt	4.0	42.9
CCCCOC(=O)CSc1nc2c(cc1C#N)C(=O)CC(C)(C)C2	64.0*	0.5	0.4	45.5	1.0	49.0
CCOc1ccc(Cl)cc1S(=O)(=O)n1nnc2ccccc21	-104.1	0	2*	16.9	6.0	98.3*
Cc1occc1-c1nnc(SCC(=O)Nc2nc3ccccc3s2)o1	75.4*	0.2	0.2	nt	-4.0	79.3*
Cc1nn(C)cc1NC(=O)CCSc1nc(-c2ccco2)cc(C(F)(F)F)n1	29.6	0.7	0.7	21.7	-6.0	28.9
CC1CCc2cc(F)ccc2N1C(=O)CSc1nnc2c3ccccc3n(C)c2n1 (stereo not drawn)	55.1*	0.5	0.4	nt	-9.0	47.2
CCCn1nnc(NC(=O)c2cccc(Cl)c2)n1	nt	nt	nt	nt	14.0	nt
CCc1ccc2[nH]c(=O)c(CN(Cc3ccccc3OC)C(=O)Nc3ccccc3OC)cc2c1	93.4*	1.3	0.1	nt	-15.0	-28.4
COC(=O)C(CCSC)NC(=O)c1cccc([N+](=O)[O-])c1 (stereo not drawn)	9.9	0.8	0.9	nt	-4.0	24.9
O=C(NC1CCCCC1)c1nc2c(nnn2Cc2ccccc2Cl)c(=O)[nH]1	nt	nt	nt	75.8*	10.0	nt
CCOC(=O)C1=C(C)NC(C)=C(C(=O)OCC)C1c1ccc(OC)cc1	88.4*	0.3	0.1	35.0	5.0	69.5*
Cc1ccc(C(=O)Nc2nncs2)cc1S(=O)(=O)N1CCOCC1	36.7	0.5	0.6	-9.9	-3.0	45.3
O=C(OC1CSc2nc3ccccc3n2C1)c1ccco1 (stereo not drawn)	7.8	0.9	0.9	-4.6	-12.0	12.7
Cc1onc(-c2c(F)cccc2Cl)c1C(=O)NCC1COc2ccccc2O1 (stereo not drawn)	58.7*	0.3	0.4	28.5	4.0	70.3*
CSc1cccc(NC(=O)CN2C(=O)c3ccccc3S2(=O)=O)c1	38.3	0.7	0.6	7.2	11.0	34.6
Cn1c(NC(=O)c2ccccc2F)cc(=O)n(C)c1=O	0.1	1	1	-17.5	3.0	-0.6
Cc1ccc(S(=O)(=O)Nc2cc(C(=O)N3CCOCC3)ccc2N2CCCCC2)cc1	57.2*	0.6	0.4	-7.6	-3.0	36.8
C=CCOC(=O)Nc1ccc(Cl)cc1NC(=O)OCC=C	64.9*	0.1	0.4	0.7	2.0	92.6*
COc1ccc(C2=NOC(C(=O)N3CCCCCC3)C2)cc1OC (stereo not drawn)	-5.2	1	1.1	-7.8	-4.0	-1.4
c1ccc(-c2ccc(-c3cnc4n3CCCCC4)cc2)cc1	65.9*	0.6	0.3	nt	14.0	39.8
CC(=O)N1CCc2cc(C(=O)CN3CCN(C(=O)c4ccco4)CC3)ccc21	42.6	0.8	0.6	-2.8	1.0	23.1
SMILES	CYP2C9 inh	CYP2C19 act	CYP2C9 activ	Ecoli tolC	Ecoli WT expand	CYP2C19 inhib
Cc1nccc2[nH]c(=O)c(C(=O)NCCCN(C)C3CCCCC3)cc12	-2.4	1	1	-24.5	4.0	0.9
CCCCN(CC)Cc1ccc(CNC(=O)Nc2ccc(F)cc2)o1	36.6	0.8	0.6	nt	3.0	21.6
N=C1C(c2nc3ccccc3[nH]2)=C(O)CN1c1ccccc1	-5.0	1.2	1.1	1.8	6.0	-15.7
Cc1onc(C(=O)/C=C/N(C)C)c1C(=O)Nc1nccs1	13.3	0.9	0.9	nt	-4.0	9.0
CCc1c(C#N)c(N)nc(SCC(=O)OCc2ccccc2)c1C#N	7.3	0.9	0.9	-6.9	-3.0	6.1
Cc1cc(C(=O)CSc2nnnn2-c2ccccc2)c(C)n1CC1CCCO1 (stereo not drawn)	-12.2	0.9	1.1	-5.3	-9.0	7.0
O=C(NCc1ccccc1)c1noc2c1CCCC2	-5.4	1	1.1	-8.9	-7.0	1.7
CC12CCC(C(=O)N3CCN(C(=O)C45CCC(C)(C(=O)O4)C5(C)C)CC3)(OC1=O)C2(C)C	nt	nt	nt	-17.3	nt	nt
COC(=O)c1c(C)[nH]c(C(=O)COC(=O)Cc2ccc3c(c2)OCCO3)c1C	81.2*	0.8	0.2	12.9	-9.0	20.0
O=C(c1ccc(Cl)c(S(=O)(=O)Nc2ccc(F)cc2)c1)N1CCN(c2ccccn2)CC1	69.8*	0.3	0.3	nt	-1.0	66.7*
Nc1cc(N)nc(SCC(=O)N2CCCCC2)n1	51.7*	0.9	0.5	-6.0	8.0	14.4
COc1ccccc1N1CCN(/N=C/c2c(C)nn(-c3ccccc3)c2C)CC1	15.9	0.8	0.8	nt	3.0	20.6
O=C1c2oc3ccc(Cl)cc3c(=O)c2C(c2cccc(Br)c2)N1CCO (stereo not drawn)	34.1	0.5	0.7	nt	1.0	50.0*
Cc1ccc(SCc2[nH]nc3c2C(C(C)C)C(C#N)=C(N)O3)cc1 (stereo not drawn)	52.5*	0.6	0.5	nt	10.0	35.7
COc1cccc(OCc2nc3ccccc3c(=O)n2N)c1	11.7	0.7	0.9	13.3	0.0	30.5
Cc1cc(NC(=O)CCC(=O)N(C2CC2)C2(C(=O)NC3CCCC3)CCC(C)CC2)no1 (stereo not drawn)	71.2*	0.4	0.3	-5.7	2.0	58.6*
COc1cccc2cc(C(=O)N3CCN(c4ccccc4F)CC3)c(=O)oc12	50.7*	0.6	0.5	5.0	-3.0	35.7
CCOC(=O)N1CCN(C(=O)CCCOc2ccccc2)CC1	-7.0	0.9	1.1	-7.1	6.0	13.4
COc1cccc(-n2c(SCC(=O)Nc3cc(C)on3)nc3c([nH]c4ccccc43)c2=O)c1	54.3*	1	0.5	24.9	-14.0	1.9
O=C(NCCCN1CCOCC1)C(Sc1ccccc1)c1ccccc1 (stereo not drawn)	-8.9	0.7	1.1	nt	2.0	34.4
COC(=O)c1ccc(CSc2nnnn2Cc2ccccc2)cc1	78.2*	0.7	0.2	16.4	-12.0	31.0
O=C(C1CCN(c2nnc(-n3cccc3)s2)CC1)N1CCOCC1	-13.1	1.1	1.1	-15.7	0.0	-14.0
COc1ccc(-c2nc(-c3cccc(C)c3)nc(Cl)c2C#N)cc1	69.0*	1	0.3	nt	-7.0	4.3
